Reference: ChEMBL document CHEMBL4619723, “New CDK8 inhibitors as potential anti-leukemic agents - Design, synthesis and biological evaluation” (Bioorg Med Chem, 2020)

Legend:
[1] = target: 1-phosphatidylinositol 3-phosphate 5-kinase (Homo sapiens) (UniProt Q9Y2I7); experiment: Inhibition of biotinylated ligand binding to wild-type human partial length PIKFYVE (F1512 to C2098 residues) expressed in mammalian expression system at 50 nM measured after 1 hr by kinomescan assay relative to control
[2] = target: Mitogen-activated protein kinase kinase kinase 2 (Homo sapiens) (UniProt Q9Y2U5); experiment: Inhibition of biotinylated ligand binding to wild-type human partial length MAP3K2 (S315 to H619 residues) expressed in mammalian expression system at 50 nM measured after 1 hr by kinomescan assay relative to control
How it was run: (§1)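 Competition binding: kinase was bound to streptavidin beads carrying a biotinylated ligand, with test compound at 50 nM, in 20% SeaBlock, 0.17x PBS, 0.05% Tween 20 and 6 mM DTT for 1 h at rt with shaking. After washing, kinase was eluted with 0.5 μM free ligand and quantified by qPCR. Result is POC relative to the DMSO (100%) and control-compound (0%) references.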

[3] = target: Cyclin-dependent kinase 19 (Homo sapiens) (UniProt Q9BWU1); experiment: Inhibition of biotinylated ligand binding to wild-type human partial length CDK11 (M1 to N360 residues) expressed in bacterial expression system at 50 nM measured after 1 hr by kinomescan assay relative to control
Chain of Cyclin-dependent kinase 19 (Homo sapiens) (Q9BWU1 whole entry, the tested form may be a part): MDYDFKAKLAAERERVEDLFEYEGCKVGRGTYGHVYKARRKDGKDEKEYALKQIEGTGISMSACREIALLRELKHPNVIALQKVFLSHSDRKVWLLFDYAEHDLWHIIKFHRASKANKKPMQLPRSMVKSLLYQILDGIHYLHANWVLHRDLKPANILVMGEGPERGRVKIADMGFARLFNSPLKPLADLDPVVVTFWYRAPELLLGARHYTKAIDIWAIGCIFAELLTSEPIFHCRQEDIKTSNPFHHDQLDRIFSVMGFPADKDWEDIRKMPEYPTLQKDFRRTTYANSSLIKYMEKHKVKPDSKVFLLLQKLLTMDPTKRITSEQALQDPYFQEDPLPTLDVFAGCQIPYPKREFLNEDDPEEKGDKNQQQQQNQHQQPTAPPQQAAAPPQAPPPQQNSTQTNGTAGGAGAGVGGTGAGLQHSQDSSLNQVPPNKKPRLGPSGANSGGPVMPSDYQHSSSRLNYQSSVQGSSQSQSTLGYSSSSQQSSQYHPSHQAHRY
How it was run: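 T7 phage-tagged kinase lysates from E. coli BL21 were mixed with streptavidin beads carrying biotinylated ligand and 50 nM compound. Incubated 1 h at room temperature with shaking, washed, then eluted 30 min with 0.5 μM non-biotinylated ligand. Kinase was quantified by qPCR. POC = (test − positive)/(DMSO − positive) ×100, with a control compound as positive.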

[4] = target: NUAK family SNF1-like kinase 2 (Homo sapiens) (UniProt Q9H093); experiment: Inhibition of biotinylated ligand binding to wild-type human partial length SNARK (P22 to A333 residues) expressed in mammalian expression system at 50 nM measured after 1 hr by kinomescan assay relative to control; how it was run: as §1
Chain of NUAK family SNF1-like kinase 2 (Homo sapiens) (Q9H093 whole entry, the tested form may be a part): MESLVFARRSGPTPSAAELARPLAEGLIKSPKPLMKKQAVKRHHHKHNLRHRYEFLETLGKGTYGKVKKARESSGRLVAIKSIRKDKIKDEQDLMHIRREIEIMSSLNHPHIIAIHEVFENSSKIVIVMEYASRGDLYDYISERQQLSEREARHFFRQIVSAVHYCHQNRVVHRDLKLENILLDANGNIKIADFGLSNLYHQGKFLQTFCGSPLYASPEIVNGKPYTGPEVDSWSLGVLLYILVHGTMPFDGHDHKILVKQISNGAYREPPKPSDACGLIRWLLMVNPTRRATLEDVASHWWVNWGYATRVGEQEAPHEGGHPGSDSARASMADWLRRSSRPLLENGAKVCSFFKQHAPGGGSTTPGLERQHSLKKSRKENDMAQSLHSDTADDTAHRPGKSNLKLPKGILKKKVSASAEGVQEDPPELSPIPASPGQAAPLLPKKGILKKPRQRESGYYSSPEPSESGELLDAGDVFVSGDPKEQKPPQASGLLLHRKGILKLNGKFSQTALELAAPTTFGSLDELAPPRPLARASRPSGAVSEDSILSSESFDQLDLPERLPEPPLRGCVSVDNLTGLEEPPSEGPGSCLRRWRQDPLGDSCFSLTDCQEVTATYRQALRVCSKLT

[5] = target: Serine/threonine-protein kinase RIO2 (Homo sapiens) (UniProt Q9BVS4); experiment: Inhibition of biotinylated ligand binding to wild-type human partial length RIOK2 (M1 to D313 residues) expressed in mammalian expression system at 50 nM measured after 1 hr by kinomescan assay relative to control; how it was run: as §1
[6] = target: Serine/threonine-protein kinase pim-2 (Homo sapiens) (UniProt Q9P1W9); experiment: Inhibition of biotinylated ligand binding to wild-type human partial length PIM2 (M1 to E291 residues) expressed in bacterial expression system at 50 nM measured after 1 hr by kinomescan assay relative to control
[7] = target: cAMP-dependent protein kinase catalytic subunit alpha (Homo sapiens) (UniProt P17612); experiment: Inhibition of biotinylated ligand binding to wild-type human partial length PKAC-alpha (G10 to F351 residues) expressed in bacterial expression system at 50 nM measured after 1 hr by kinomescan assay relative to control
[8] = Selectivity ratio of EC50 for rat H9c2 cells to EC50 for human MOLM13 cells; assay type: toxicity; conditions: H9c2 cells versus MOLM13 cells, read-out: Ratio EC50
[9] = target: Phosphatidylinositol 4-phosphate 5-kinase type-1 alpha (Homo sapiens) (UniProt Q99755); experiment: Inhibition of biotinylated ligand binding to wild-type human full length PIP5K1A (M1 to H562 residues) expressed in bacterial expression system at 50 nM measured after 1 hr by kinomescan assay relative to control
How it was run: (§2)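 Kinase-tagged T7 phage was grown in an E. coli BL21-derived host at 32 °C until lysis, and the lysate was clarified. Kinase was bound to streptavidin beads carrying a biotinylated ligand, with test compound at 50 nM (final DMSO), in binding buffer for 1 h at rt. Bound kinase was eluted and quantified by qPCR. Result is POC relative to the DMSO (100%) and control-compound (0%) references.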

[10] = system: Hepatocyte growth factor receptor (Homo sapiens), P08581 [Y1235D]; experiment: Inhibition of biotinylated ligand binding to human partial length MET Y1235D mutant (D1010 to S1367 residues) expressed in bacterial expression system at 50 nM measured after 1 hr by kinomescan assay relative to control; how it was run: as §2
[11] = target: Serine/threonine-protein kinase MAK (Homo sapiens) (UniProt P20794); experiment: Inhibition of biotinylated ligand binding to wild-type human partial length MAK (M1 to P314 residues) expressed in bacterial expression system at 50 nM measured after 1 hr by kinomescan assay relative to control
Chain of Serine/threonine-protein kinase MAK (Homo sapiens) (P20794 whole entry, the tested form may be a part): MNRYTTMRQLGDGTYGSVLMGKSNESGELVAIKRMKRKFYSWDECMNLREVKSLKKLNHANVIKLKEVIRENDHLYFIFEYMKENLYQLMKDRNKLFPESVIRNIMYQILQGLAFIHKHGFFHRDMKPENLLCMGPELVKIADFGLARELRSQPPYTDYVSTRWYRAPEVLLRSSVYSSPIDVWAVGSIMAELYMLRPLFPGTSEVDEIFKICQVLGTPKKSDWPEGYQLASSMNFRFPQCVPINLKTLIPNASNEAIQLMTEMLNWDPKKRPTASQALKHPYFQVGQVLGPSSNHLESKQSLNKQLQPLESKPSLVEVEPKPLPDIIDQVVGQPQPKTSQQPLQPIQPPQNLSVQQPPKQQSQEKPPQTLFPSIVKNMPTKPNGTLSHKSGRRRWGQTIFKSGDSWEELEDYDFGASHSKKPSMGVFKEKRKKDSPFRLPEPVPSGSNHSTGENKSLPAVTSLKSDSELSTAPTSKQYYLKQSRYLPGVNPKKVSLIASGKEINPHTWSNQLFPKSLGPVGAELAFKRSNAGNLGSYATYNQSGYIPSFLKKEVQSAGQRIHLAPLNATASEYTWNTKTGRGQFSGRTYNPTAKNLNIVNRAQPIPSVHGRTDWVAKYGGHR

[12] = target: Mitogen-activated protein kinase 13 (Homo sapiens) (UniProt O15264); experiment: Inhibition of biotinylated ligand binding to wild-type human full length p38-delta (M1 to L365 residues) expressed in bacterial expression system at 50 nM measured after 1 hr by kinomescan assay relative to control; how it was run: as §2
[13] = target: Serine/threonine-protein kinase RIO3 (Homo sapiens) (UniProt O14730); experiment: Inhibition of biotinylated ligand binding to wild-type human full length RIOK3 (M1 to E519 residues) expressed in bacterial expression system assessed at 50 nM measured after 1 hr by kinomescan assay relative to control; how it was run: as §2
[14] = target: Serine/threonine-protein kinase 32C (Homo sapiens) (UniProt Q86UX6); experiment: Inhibition of biotinylated ligand binding to wild-type human partial length YANK3 (M68 to G486 residues) expressed in bacterial expression system at 50 nM measured after 1 hr by kinomescan assay relative to control; how it was run: as §2
[15] = target: BMP-2-inducible protein kinase (Homo sapiens) (UniProt Q9NSY1); experiment: Inhibition of biotinylated ligand binding to wild-type human partial length BIKE (S34 to N329 residues) expressed in bacterial expression system at 50 nM measured after 1 hr by kinomescan assay relative to control; how it was run: as §2
Chain of BMP-2-inducible protein kinase (Homo sapiens) (Q9NSY1 whole entry, looked up, the tested form may be a part): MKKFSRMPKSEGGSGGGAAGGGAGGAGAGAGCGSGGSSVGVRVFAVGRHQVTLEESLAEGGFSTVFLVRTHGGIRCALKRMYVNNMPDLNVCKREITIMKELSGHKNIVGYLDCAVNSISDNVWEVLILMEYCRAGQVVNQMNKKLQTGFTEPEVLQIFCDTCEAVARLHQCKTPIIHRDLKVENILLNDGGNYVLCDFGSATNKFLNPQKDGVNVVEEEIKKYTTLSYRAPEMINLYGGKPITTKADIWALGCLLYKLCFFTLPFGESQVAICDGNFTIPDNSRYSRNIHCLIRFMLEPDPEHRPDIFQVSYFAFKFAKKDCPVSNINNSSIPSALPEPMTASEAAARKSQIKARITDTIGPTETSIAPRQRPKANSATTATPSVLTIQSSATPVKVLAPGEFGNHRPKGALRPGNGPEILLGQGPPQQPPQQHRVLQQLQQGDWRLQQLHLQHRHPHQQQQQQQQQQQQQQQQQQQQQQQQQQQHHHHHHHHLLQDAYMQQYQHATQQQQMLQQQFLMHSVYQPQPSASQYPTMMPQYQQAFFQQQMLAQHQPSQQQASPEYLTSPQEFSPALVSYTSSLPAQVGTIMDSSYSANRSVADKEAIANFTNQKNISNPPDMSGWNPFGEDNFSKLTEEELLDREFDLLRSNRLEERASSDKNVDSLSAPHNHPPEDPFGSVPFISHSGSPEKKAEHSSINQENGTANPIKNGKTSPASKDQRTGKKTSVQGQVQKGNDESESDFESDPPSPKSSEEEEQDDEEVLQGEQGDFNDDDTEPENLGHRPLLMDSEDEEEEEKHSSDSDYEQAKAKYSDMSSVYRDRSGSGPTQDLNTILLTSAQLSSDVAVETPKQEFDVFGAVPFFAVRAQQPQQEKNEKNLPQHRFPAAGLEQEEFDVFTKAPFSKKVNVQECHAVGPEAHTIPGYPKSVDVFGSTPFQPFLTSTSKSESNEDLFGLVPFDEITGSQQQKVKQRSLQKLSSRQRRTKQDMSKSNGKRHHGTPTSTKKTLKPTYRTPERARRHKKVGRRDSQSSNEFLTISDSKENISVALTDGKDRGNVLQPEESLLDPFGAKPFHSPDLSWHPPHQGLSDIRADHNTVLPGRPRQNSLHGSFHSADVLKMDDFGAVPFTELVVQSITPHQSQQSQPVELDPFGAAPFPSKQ

[16] = target: Protein kinase C theta type (Homo sapiens) (UniProt Q04759); experiment: Inhibition of biotinylated ligand binding to wild-type human partial length PRKCQ (L350 to S706 residues) expressed in bacterial expression system at 50 nM measured after 1 hr by kinomescan assay relative to control; how it was run: as §2
[17] = target: cGMP-dependent protein kinase 1 (Homo sapiens) (UniProt Q13976); experiment: Inhibition of biotinylated ligand binding to wild-type human partial length PRKG1 (L339 to F686 residues) expressed in bacterial expression system at 50 nM measured after 1 hr by kinomescan assay relative to control; how it was run: as §2
MOLM-13 = experiment: cells; conditions: Homo sapiens, MOLM-13, 48 h
[18] = target: cAMP-dependent protein kinase catalytic subunit beta (Homo sapiens) (UniProt P22694); experiment: Inhibition of biotinylated ligand binding to wild-type human full length PKAC-beta (M1 to F351 residues) expressed in bacterial expression system at 50 nM measured after 1 hr by kinomescan assay relative to control
[19] = target: cGMP-dependent protein kinase 2 (Homo sapiens) (UniProt Q13237); experiment: Inhibition of biotinylated ligand binding to wild-type human partial length PRKG2 (S422 to F762 residues) expressed in mammalian expression system at 50 nM measured after 1 hr by kinomescan assay relative to control; how it was run: as §1
MV4-11 = experiment: cells; conditions: Homo sapiens, MV4-11, 48 h
NRK = experiment: cells; conditions: Rattus norvegicus, 48 h

Chain of 1-phosphatidylinositol 3-phosphate 5-kinase (Homo sapiens) (Q9Y2I7 whole entry, the tested form may be a part): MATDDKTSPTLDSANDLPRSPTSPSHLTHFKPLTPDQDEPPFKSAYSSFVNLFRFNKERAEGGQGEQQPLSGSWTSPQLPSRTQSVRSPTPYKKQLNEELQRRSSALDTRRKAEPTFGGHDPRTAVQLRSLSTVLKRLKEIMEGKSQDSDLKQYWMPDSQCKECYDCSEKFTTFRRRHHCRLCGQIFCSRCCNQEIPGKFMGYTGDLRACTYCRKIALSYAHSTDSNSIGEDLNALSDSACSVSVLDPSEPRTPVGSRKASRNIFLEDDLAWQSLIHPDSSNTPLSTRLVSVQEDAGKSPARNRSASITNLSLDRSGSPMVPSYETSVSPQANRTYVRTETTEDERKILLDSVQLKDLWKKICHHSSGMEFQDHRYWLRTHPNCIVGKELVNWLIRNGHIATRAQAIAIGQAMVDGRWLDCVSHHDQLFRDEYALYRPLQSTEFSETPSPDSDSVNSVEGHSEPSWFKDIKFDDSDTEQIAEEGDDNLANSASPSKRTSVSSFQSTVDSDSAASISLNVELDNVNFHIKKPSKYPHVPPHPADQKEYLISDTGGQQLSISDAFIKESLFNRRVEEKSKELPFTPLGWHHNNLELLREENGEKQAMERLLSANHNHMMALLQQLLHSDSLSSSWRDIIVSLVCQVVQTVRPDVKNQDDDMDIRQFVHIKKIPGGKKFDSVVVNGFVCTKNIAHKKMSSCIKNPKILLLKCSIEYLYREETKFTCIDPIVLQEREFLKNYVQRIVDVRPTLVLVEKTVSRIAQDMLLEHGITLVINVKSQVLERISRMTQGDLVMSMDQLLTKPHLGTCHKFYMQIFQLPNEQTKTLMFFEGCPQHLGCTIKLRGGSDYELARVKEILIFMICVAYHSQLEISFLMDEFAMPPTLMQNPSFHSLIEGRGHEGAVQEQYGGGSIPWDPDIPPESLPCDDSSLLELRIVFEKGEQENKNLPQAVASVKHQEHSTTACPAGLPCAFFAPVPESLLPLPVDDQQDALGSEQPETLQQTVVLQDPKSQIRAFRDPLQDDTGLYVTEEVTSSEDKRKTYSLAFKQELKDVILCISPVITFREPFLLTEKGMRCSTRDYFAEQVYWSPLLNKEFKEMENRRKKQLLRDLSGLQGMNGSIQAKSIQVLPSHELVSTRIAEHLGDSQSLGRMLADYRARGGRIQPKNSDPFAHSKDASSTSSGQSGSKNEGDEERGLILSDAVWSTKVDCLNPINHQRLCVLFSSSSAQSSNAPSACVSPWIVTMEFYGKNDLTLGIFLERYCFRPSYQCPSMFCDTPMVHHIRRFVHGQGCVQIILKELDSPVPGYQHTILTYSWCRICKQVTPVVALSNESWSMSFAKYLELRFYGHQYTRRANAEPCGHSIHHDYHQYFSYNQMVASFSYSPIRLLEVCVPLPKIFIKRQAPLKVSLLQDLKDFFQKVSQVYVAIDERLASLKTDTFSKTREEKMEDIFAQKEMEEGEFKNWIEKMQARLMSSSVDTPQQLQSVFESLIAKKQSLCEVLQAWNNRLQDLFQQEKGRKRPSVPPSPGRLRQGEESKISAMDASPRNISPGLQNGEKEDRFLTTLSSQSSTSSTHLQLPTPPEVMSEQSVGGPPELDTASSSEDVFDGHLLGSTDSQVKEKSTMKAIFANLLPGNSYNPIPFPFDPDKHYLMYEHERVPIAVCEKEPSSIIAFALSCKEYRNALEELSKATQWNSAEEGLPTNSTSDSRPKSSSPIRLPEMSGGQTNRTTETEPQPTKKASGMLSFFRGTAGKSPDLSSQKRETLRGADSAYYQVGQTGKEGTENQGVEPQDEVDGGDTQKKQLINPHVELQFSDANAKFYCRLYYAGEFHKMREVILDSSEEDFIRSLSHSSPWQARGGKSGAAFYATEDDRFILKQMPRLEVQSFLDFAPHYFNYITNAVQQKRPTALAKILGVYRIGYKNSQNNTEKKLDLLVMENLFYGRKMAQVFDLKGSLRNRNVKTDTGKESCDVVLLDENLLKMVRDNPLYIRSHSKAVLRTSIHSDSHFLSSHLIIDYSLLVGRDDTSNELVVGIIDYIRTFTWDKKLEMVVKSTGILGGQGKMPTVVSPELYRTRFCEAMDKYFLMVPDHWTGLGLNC

For CN(C)[C@@H]1CC[C@@]2(C)[C@@H](CC[C@@H]3[C@@H]2CC[C@]2(C)C(c4cccc5cnccc45)=CC[C@@H]32)C1, the inhibition [1] was > 80%, the inhibition [2] was > 80% and the inhibition [3] was > 80%. For the same compound, the inhibition [4] was > 80%, the inhibition [5] was > 80% and the inhibition [6] was > 80%. The inhibition [7] was > 80%, the selectivity ratio [8] was 3 to 4 and the inhibition [9] was > 80%. For the same compound, the inhibition [10] was > 80%, the inhibition [11] was > 80% and the inhibition [12] was > 80%. The inhibition [13] was > 80%, the inhibition [14] was > 80% and the inhibition [15] was > 80%. The inhibition [16] was > 80%, the inhibition [17] was > 80% and the EC50 (MOLM-13) was 5.9 µM. For the same compound, the inhibition [18] was > 80%, the inhibition [19] was > 80% and the EC50 (MV4-11) was 5.4 µM. It also gave an EC50 (NRK) of 16.2 µM.
